Results taken from ChEMBL document CHEMBL2176955, “Discovery of the macrocycle 11-(2-pyrrolidin-1-yl-ethoxy)-14,19-dioxa-5,7,26-triaza-tetracyclo[19.3.1.1(2,6).1(8,12)]heptacosa-1(25),2(26),3,5,8,10,12(27),16,21,23-decaene (SB1518), a potent Janus kinase 2/fms-like tyrosine kinase-3 (JAK2/FLT3) inhibitor for the treatment of myelofibrosis and …” (J Med Chem, 2011).
pIC50: −log10 of the molar value.

Experiments:
[1] = Antitumor activity against mouse BA/F3 cells harboring JAK2 V617F mutant allografted in athymic BALB/c nude mouse assessed as normalization of spleen weight at 150 mg/kg, po bid administered on day 4 post inoculation for 13 consecutive days measured on day 13 relative to vehicle-treated control; format: functional, BaF3
Summary of the method: (§1)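 Female BALB/c nude mice given 2 × 10⁶ Ba/F3-JAK2 V617F cells by tail vein in serum-free medium. Oral dosing twice daily at 75 or 150 mg/kg (free base) from day 4 for 13 days, 8 mice per group, 4 naive baseline mice. Spleens and livers weighed at sacrifice; ANOVA with Dunnett's test.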

[2] = Antitumor activity against mouse BA/F3 cells harboring JAK2 V617F mutant allografted in athymic BALB/c nude mouse assessed as normalization of liver weight at 150 mg/kg, po bid administered on day 4 post inoculation for 13 consecutive days measured on day 13 relative to vehicle-treated control; format: functional, BaF3; summary of the method: as §1
[3] = Terminal half life in Wistar rat at 10 mg/kg, po administered as single dose; format: ADME, organism-based; set-up: dose 10 mg/kg, route oral; settings: in vivo, read-out: beta t1/2 (converted)
[4] = Antiproliferative activity against mouse BA/F3 cells harboring JAK2 V617F mutation assessed as cell viability after 48 hrs by Cell titer Glo assay; format: functional; settings: BaF3, 48 h
Mus musculus [5] = test: Toxicity in athymic BALB/c nude mouse allografted with mouse BA/F3 cells harboring JAK2 V617F mutant assessed as body weight loss at 75 and 150 mg/kg, po administered twice daily for 13 consecutive days starting from day 4 post challenge relative to control; settings: in vivo
[6] = Oral bioavailability in Wistar rat at 10 mg/kg, administered as single dose; format: ADME, organism-based; settings: in vivo
[7] = Terminal half life in BALB/c mouse at 30 mg/kg, po administered as single dose; format: ADME, organism-based; set-up: dose 30 mg/kg, route oral; settings: in vivo, read-out: beta t1/2 (converted)
[8] = Oral bioavailability in Beagle dog at 3 mg/kg, administered as single dose; format: ADME, organism-based, Canis lupus familiaris; settings: in vivo
Mus musculus [9] = test: Toxicity in athymic BALB/c nude mouse xenografted with human MV4-11 cells harboring FLT3 ITD assessed as body weight loss at 50 to 100 mg/kg, po qd administered for 21 consecutive days measured up to 55 days relative to control; format: organism-based; set-up: dose 50-100 mg/kg, route oral; settings: in vivo, 1320 h
Summary of the method: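 Female BALB/c nude mice implanted subcutaneously in right flank with 1 × 10⁷ MV4-11 cells in Matrigel 1:1. At about 130 mm³, oral once-daily dosing at 25, 50 or 100 mg/kg (free base) for 21 days, 8–10 mice per group. Tumours followed to day 55 or 1000 mm³; body weight assessed at termination.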

Cytochrome P450 2C19 = Cytochrome P450 2C19 (Homo sapiens, UniProt P33261); test: Inhibition of CYP2C19 in human liver microsomes assessed as decrease in formation of 4-hydroxymephenytoin from mephenytoin substrate after 60 mins by LC-MS/MS; format: ADME, Microsome
Sequence of Cytochrome P450 2C19 (P33261 whole entry, canonical isoform): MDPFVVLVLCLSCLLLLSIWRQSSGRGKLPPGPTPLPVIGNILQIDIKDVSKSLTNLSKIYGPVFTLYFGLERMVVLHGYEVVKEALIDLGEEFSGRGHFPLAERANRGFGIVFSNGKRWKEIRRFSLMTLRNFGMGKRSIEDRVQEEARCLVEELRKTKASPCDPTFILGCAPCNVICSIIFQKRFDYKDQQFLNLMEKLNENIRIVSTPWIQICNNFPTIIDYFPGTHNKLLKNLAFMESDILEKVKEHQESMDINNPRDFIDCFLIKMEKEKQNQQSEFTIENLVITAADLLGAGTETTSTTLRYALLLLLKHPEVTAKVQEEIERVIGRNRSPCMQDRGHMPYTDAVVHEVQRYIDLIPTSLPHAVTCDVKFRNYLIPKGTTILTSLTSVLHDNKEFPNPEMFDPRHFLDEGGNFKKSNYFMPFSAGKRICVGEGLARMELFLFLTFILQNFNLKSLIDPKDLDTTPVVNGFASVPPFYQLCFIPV
Summary of the method: (§2)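 Human liver microsomes with 1 mM NADPH at 37 °C. Test compound at 0.05–25 μM (final DMSO 0.35%). Conditions per isoform: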

[10] = Tmax in Beagle dog at 3 mg/kg, po administered via gelatin capsule as single dose; format: ADME, organism-based, Canis lupus familiaris; set-up: dose 3 mg/kg, route oral; settings: in vivo
[11] = Plasma protein binding in mouse at 1000 ng/ml by LC/MS/MS analysis; format: ADME, cell-free; settings: read-out: PPB (converted)
Summary of the method: (§3)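 Equilibrium dialysis of mouse, dog or human plasma spiked to 1000 ng/mL against PBS, 4 h at 37 °C. The buffer side was extracted with MTBE in triplicate and analysed by LC/MS/MS.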

[12] = Terminal half life in Beagle dog at 3 mg/kg, po administered via gelatin capsule as single dose; format: ADME, organism-based, Canis lupus familiaris; set-up: dose 3 mg/kg, route oral; settings: in vivo, read-out: beta t1/2 (converted)
MV4-11 [13] = test: Antiproliferative activity against human MV4-11 cells harboring FLT3 […] mutant assessed as cell viability after 48 hrs by Cell titer Glo assay; format: functional; settings: MV4-11, 48 h
[14] = Half life in rat liver microsomes at 5 uM by LC/MS/MS analysis; format: ADME, Microsome
Summary of the method: (§4)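 Compound at 5 μM incubated at 37 °C with dog or rat liver microsomes (~0.87 mg/mL) in 50 mM potassium phosphate pH 7.4 with NADPH regenerating system.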

[15] = AUC ( 0 to 8 hrs) in Beagle dog at 3 mg/kg, po administered via gelatin capsule as single dose; format: ADME, organism-based, Canis lupus familiaris; set-up: time < 8 hr, dose 3 mg/kg, route oral; settings: plasma
MV4-11 [16] = test: Antitumor activity against human MV4-11 cells harboring FLT3 ITD xenografted in athymic BALB/c nude mouse assessed as survival at 25 mg/kg, po qd administered for 21 consecutive days measured up to 55 days ( Rvb = 33 days ); format: functional
[17] = Oral bioavailability in BALB/c mouse at 30 mg/kg, administered as single dose; format: ADME, organism-based; settings: in vivo
[18] = Apparent permeability from apical to basolateral side in human Caco2 cells at 5 uM after 2 hrs by LC/MS analysis at pH 7.4; format: ADME, cell-based; settings: Caco-2, pH 7.4
Summary of the method: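 Compound at 5 μM in HBSS (DMSO <1%) applied apically or basolaterally to 21–28 day Caco-2 monolayers, both sides pH 7.4. Both sides sampled at 2 h, LC/MS quantitation with 4-point calibration. Monolayer integrity checked by TEER (450–650 Ωcm²) and Lucifer Yellow.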

[19] = AUC (0 to 8 hrs) in Wistar rat at 10 mg/kg, po administered as single dose; format: ADME, organism-based; set-up: time < 8 hr, dose 10 mg/kg, route oral; settings: plasma
Cytochrome P450 2C9 = Cytochrome P450 2C9 (Homo sapiens, UniProt P11712); test: Inhibition of CYP2C9 in human liver microsomes assessed as decrease in formation of 4-hydroxytolbutamide from tolbutamide substrate after 60 mins by LC-MS/MS; format: ADME, Microsome; summary of the method: as §2
Sequence of Cytochrome P450 2C9 (P11712 whole entry): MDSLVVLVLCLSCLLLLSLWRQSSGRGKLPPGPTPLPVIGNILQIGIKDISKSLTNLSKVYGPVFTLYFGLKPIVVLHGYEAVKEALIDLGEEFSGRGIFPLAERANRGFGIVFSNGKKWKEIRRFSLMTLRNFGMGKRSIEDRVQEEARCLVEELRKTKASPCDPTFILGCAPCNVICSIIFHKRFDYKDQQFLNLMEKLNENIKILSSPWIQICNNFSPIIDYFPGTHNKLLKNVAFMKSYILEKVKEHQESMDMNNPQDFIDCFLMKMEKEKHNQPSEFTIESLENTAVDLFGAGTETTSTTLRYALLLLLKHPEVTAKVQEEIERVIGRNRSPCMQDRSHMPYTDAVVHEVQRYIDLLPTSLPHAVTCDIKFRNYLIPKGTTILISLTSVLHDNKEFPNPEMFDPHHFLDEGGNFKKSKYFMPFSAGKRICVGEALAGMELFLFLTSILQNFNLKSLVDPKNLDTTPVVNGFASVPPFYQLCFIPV

[20] = target: Non-receptor tyrosine-protein kinase TYK2 (Homo sapiens, UniProt P29597); test: Inhibition of recombinant TYK2
Sequence of Non-receptor tyrosine-protein kinase TYK2 (P29597 whole entry): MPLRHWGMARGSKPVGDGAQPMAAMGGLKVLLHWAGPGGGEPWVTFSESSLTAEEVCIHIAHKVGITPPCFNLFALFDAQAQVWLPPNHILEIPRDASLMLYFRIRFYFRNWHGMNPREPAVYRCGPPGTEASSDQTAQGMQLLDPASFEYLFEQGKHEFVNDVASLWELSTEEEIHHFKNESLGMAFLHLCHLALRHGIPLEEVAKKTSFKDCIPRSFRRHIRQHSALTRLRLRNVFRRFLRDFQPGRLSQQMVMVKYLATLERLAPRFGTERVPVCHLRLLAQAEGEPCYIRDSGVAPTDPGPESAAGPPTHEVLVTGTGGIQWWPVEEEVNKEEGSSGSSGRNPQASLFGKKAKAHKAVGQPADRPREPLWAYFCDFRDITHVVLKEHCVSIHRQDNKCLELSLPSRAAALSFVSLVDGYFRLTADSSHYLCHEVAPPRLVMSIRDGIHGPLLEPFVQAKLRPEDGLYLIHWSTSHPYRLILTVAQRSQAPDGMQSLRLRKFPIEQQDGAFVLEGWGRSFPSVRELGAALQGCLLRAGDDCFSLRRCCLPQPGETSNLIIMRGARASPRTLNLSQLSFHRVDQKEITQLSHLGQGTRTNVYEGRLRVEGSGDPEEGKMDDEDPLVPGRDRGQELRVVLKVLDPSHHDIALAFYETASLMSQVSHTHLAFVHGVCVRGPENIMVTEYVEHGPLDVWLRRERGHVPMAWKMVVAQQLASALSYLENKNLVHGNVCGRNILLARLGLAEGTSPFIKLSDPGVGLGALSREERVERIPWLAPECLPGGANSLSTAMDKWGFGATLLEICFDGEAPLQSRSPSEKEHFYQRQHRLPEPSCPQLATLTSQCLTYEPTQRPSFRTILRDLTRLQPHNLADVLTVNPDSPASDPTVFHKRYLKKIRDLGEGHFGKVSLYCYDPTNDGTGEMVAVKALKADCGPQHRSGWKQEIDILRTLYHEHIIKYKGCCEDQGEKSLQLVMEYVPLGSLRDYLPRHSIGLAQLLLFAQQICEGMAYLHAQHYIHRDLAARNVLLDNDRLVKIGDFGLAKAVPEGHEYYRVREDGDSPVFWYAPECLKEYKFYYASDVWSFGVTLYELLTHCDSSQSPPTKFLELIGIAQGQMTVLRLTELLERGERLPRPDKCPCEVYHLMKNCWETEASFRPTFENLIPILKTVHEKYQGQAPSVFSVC

[21] = Cmax in Beagle dog at 3 mg/kg, po administered via gelatin capsule as single dose; format: ADME, organism-based, Canis lupus familiaris; set-up: dose 3 mg/kg, route oral; settings: in vivo
in vitro = settings: PAMPA
CYP3A4 = CYP3A4 (Homo sapiens, UniProt P08684); test: Inhibition of CYP3A4 in human liver microsomes assessed as decrease in formation of 1-hydroxymidazolam from midazolam substrate at 5 uM after 5 mins by LC-MS/MS; format: ADME, Microsome; settings: probe midazolam; summary of the method: as §2
Sequence of CYP3A4 (P08684 whole entry): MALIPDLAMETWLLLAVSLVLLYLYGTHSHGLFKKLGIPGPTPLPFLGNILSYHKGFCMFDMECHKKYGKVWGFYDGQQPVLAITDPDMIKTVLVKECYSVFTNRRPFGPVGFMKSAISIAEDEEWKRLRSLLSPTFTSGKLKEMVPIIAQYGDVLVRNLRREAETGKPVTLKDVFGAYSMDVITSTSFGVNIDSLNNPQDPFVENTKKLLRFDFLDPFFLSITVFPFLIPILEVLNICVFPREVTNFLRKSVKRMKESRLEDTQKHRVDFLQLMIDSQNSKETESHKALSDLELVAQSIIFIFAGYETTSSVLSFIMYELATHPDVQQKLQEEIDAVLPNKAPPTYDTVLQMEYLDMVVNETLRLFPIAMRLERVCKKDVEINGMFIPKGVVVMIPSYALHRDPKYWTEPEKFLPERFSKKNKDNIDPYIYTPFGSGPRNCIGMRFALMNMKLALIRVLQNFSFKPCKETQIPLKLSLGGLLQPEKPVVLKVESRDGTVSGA

[22] = AUC (0 to 8 hrs) in BALB/c mouse at 30 mg/kg, po administered as single dose; format: ADME, organism-based; set-up: time < 8 hr, dose 30 mg/kg, route oral; settings: plasma
[23] = Plasma protein binding in human at 1000 ng/ml by equilibrium dialysis assay; format: ADME, cell-free; settings: read-out: PPB (converted); summary of the method: as §3
CYP2D6 = CYP2D6 (Homo sapiens, UniProt P10635); test: Inhibition of CYP2D6 in human liver microsomes assessed as decrease in formation of dextrorphan from dextromethorphan substrate at 5 uM after 30 mins by LC-MS/MS; format: ADME, Microsome; settings: probe dextromethorphan; summary of the method: as §2
Sequence of CYP2D6 (P10635 whole entry): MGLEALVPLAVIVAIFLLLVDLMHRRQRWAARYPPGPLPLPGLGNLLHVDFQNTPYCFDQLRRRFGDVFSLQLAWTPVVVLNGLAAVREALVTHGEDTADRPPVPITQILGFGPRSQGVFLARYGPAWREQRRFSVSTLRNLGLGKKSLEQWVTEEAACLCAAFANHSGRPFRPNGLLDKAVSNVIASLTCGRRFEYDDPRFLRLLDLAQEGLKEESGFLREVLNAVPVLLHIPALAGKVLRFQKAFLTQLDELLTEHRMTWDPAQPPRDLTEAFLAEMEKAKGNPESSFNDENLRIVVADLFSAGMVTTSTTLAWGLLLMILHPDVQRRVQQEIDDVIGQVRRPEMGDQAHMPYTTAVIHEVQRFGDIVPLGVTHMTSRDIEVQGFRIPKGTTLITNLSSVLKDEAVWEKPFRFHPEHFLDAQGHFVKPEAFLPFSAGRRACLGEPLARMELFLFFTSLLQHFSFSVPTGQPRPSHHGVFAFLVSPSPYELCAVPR

physchem = settings: phosphate buffer saline, pH 7
[24] = Half life in dog liver microsomes at 5 uM by LC/MS/MS analysis; format: ADME, Canis lupus familiaris, Microsome; summary of the method: as §4
MV4-11 [25] = test: Antitumor activity against human MV4-11 cells harboring FLT3 ITD xenografted in athymic BALB/c nude mouse assessed as survival at 50 mg/kg, po qd administered for 21 consecutive days measured up to 55 days ( Rvb = 33 days ); format: functional
MV4-11 [26] = test: Antitumor activity against human MV4-11 cells harboring FLT3 ITD xenografted in athymic BALB/c nude mouse assessed as survival at 100 mg/kg, po qd administered for 21 consecutive days measured up to 55 days ( Rvb = 33 days ); format: functional
[27] = Cmax in BALB/c mouse at 30 mg/kg, po administered as single dose; format: ADME, organism-based; set-up: dose 30 mg/kg, route oral; settings: in vivo
[28] = Cmax in Wistar rat at 10 mg/kg, po administered as single dose; format: ADME, organism-based; set-up: dose 10 mg/kg, route oral; settings: in vivo
[29] = target: Cyclin-dependent kinase 2/cyclin A (Homo sapiens, UniProt P24941); test: Inhibition of recombinant CDK2/Cyclin A using RbinG as substrate after 2 hrs by luminescence assay; format: protein-complex assay
Cytochrome P450 1A2 = target: T1, Cytochrome P450 1A2 (Homo sapiens, UniProt P05177); test: Inhibition of CYP1A2 in human liver microsomes assessed as decrease in formation of resorufin from ethoxyresorufin substrate after 5 mins by LC-MS/MS; format: ADME, Microsome; summary of the method: as §2
T1 sequence (P05177 whole entry): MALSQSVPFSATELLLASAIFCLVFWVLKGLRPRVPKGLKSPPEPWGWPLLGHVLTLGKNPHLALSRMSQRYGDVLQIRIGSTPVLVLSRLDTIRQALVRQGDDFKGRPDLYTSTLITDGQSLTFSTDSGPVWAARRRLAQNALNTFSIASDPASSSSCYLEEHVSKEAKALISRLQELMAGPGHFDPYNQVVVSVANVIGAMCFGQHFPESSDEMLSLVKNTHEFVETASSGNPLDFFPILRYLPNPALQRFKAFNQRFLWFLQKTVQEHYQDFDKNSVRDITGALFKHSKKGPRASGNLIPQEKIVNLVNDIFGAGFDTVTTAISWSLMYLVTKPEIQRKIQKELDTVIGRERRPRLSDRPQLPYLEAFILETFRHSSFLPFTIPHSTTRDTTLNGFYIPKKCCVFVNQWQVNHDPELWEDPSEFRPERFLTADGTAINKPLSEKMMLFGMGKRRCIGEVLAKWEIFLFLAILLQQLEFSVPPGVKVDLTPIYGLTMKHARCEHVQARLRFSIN

[30] = Plasma protein binding in dog at 1000 ng/ml by LC/MS/MS analysis; format: ADME, cell-free, Canis lupus familiaris; settings: read-out: PPB (converted); summary of the method: as §3
Mus musculus [31] = test: Toxicity in athymic BALB/c nude mouse allografted with mouse BA/F3 cells harboring JAK2 V617F mutant assessed as body weight loss at 75 mg/kg, po administered twice daily for 13 consecutive days starting from day 4 post challenge relative to control; format: organism-based, BaF3; set-up: dose 75 mg/kg, route oral; settings: in vivo
[32] = target: Tyrosine-protein kinase JAK1 (Homo sapiens, UniProt P23458); test: Inhibition of recombinant JAK1 using Poly (Glu,Ala,Tyr) as substrate after 2 hrs by luminescence assay
Sequence of Tyrosine-protein kinase JAK1 (P23458 whole entry): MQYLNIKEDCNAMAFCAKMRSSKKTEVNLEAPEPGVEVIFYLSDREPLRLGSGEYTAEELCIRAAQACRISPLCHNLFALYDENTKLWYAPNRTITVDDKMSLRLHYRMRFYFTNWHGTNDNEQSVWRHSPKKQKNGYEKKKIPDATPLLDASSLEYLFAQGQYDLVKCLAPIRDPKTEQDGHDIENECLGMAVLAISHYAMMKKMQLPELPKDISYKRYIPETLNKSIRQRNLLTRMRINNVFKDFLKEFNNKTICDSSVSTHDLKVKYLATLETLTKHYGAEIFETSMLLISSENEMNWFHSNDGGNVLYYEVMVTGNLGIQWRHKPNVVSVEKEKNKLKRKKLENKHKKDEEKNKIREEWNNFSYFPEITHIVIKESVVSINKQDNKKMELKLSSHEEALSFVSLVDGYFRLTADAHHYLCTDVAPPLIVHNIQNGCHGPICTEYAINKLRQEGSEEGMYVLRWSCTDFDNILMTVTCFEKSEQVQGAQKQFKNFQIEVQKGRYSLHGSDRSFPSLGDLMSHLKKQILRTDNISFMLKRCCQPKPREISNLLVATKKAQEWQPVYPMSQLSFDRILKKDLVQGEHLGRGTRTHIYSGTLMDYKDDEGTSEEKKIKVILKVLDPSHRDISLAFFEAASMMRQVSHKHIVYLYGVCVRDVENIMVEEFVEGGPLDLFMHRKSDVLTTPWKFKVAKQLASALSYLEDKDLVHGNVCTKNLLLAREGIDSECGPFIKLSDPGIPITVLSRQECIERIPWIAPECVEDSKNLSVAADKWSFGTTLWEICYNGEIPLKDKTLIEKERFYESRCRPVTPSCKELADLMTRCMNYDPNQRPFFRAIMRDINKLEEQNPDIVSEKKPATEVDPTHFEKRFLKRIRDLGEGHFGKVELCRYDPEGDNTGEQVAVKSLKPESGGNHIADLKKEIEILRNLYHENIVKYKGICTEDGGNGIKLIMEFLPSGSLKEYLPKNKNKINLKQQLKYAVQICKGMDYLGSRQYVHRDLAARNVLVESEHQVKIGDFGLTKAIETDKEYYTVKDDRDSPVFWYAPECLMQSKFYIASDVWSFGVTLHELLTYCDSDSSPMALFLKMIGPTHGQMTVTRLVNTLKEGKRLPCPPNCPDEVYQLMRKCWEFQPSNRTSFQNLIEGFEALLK
Summary of the method: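 Luciferase-coupled ATP-depletion luminescence assay in 50 mM Hepes pH 7.5 with MgCl₂, MnCl₂, BGP, DTT and orthovanadate, 2 h at room temperature. Conditions per target: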

## C1=CCOCc2cc(ccc2OCCN2CCCC2)Nc2nccc(n2)-c2cccc(c2)COC1.Cl (mixture of isomers)
[1]
  Activity: 42%
[2]
  Activity: 99%

## C1=N/C2=N/c3ccc(OCCN4CCCC4)c(c3)COC/C=C/COCc3cccc(c3)C(=C1)N2 (mixture of isomers) [PACRITINIB]
[3]
  half-life: 5.7 h
[4]
  GI50: 160 nM
Mus musculus [5]
  Activity: Non-toxic
[6]
  bioavailability: 10%
[7]
  half-life: 0.84 h
[8]
  bioavailability: 24%
Mus musculus [9]
  Activity: Non-toxic
Cytochrome P450 2C19
  pIC50: < 5.30
[10]
  Tmax: 2 h
[11]
  fraction unbound at 1000 ng/ml: 0.0059
[12]
  half-life: 3.4 h
MV4-11 [13]
  GI50: 47 nM
[14]
  half-life at 5 µM: 0.3 h
[15]
  AUC(0-t) at 8 h: 53 ng·h/mL
MV4-11 [16]
  Survival: 35 days
[17]
  bioavailability: 39%
[18]
  Papp A→B at 2 h, 5 µM: 16 ×10⁻⁶ cm/s
[19]
  AUC(0-t) at 8 h: 599 ng·h/mL
Cytochrome P450 2C9
  pIC50: < 5.30
[20]
  pIC50: 7.30
[21]
  Cmax: 11.5 ng/mL
In vitro
  Papp at 5 h, 1 µM: 9.3 ×10⁻⁶ cm/s
CYP3A4
  inhibition at 5 min, 5 µM: 20%
[22]
  AUC(0-t) at 8 h: 399 ng·h/mL
[23]
  fraction unbound at 1000 ng/ml: 0.0012
CYP2D6
  inhibition at 0.5 h, 5 µM: 20%
physchem
  solubility: > 150 µg/mL
[24]
  half-life at 5 µM: 0.683 h
MV4-11 [25]
  Survival: 55 days
MV4-11 [26]
  Survival: 55 days
[27]
  Cmax: 292 ng/mL
[28]
  Cmax: 114 ng/mL
[29]
  pIC50: 5.41
Cytochrome P450 1A2
  pIC50: < 5.30
[30]
  fraction unbound at 1000 ng/ml: 0.0037
Mus musculus [31]
  Activity: Non-toxic
[32]
  pIC50: 5.89
